Assay outcomes from PubChem.
T cell HTS: modulates CD8 T cell binding to vesicles; AID 2052; 2C CD8+ T cell-vesicle binding, flow cytometry; hits give low values; hit rate 0.068% among 330,000; response (vesicle binding), % at 7 µM;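 active = response, share of CD8 T cells binding vesicles, and their 90th percentile fluorescence all below set limits, cut at about 80% in these data, passing the limit was not always enough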;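 also: values below 100% mean blocked vesicle binding to the CD8+ T cells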
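Assay system: 2C TCR transgenic mouse naive CD8+ T cells, MACS-purified | Read-out: CD8+ gate FL2 mean fluorescence as % of same-row positive control | Signal: High-throughput flow cytometry with anti-B7-1 and anti-CD8 staining | Timing: Binding step 1.5 h, 37 °C, antibody labelling 20 min, ice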
CHT PAM: human CHT allosteric activation. B-score at 10 µM. hit rate 0.49% among 310,000. AID 488977. Q9GZV3. CHT-expressing cells, membrane potential dye, choline EC20; hits give high values; LV-AA mutant CHT in HEK293 cells;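 active = initial fluorescence not abnormally high and integrated response B-score, plate-corrected, over 3 SD above library mean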
Target sequence (Q9GZV3 whole entry, looked up): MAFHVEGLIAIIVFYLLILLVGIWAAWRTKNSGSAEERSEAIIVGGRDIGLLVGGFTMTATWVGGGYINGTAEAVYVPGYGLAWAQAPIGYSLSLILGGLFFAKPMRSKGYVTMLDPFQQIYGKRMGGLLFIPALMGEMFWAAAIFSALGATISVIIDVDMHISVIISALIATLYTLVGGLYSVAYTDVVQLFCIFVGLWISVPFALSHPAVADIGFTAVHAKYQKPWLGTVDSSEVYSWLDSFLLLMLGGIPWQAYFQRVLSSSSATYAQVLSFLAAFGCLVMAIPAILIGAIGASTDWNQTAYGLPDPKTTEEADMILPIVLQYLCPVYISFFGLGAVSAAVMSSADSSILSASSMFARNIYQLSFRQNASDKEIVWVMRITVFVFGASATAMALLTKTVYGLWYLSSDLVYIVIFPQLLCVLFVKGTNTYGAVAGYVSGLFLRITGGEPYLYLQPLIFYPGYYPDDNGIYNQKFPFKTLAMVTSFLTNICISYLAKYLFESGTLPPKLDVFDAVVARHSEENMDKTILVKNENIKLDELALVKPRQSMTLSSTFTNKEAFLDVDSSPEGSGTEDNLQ
VLA-4 inh: inhibition in a human VLA-4 binding assay. AID 2557. VLA-4 expressing cells, ligand binding flow cytometry. P13612. inhibition, % (about 7 µM as worked out from the volumes in the protocol). hit rate 0.2% among 330,000; in the data active = inhibition above about 50%
CHT inh: inhibits the human high affinity choline transporter; hit rate 0.86% among 310,000; Q9GZV3; B-score at 10 µM; CHT-expressing cells, membrane potential dye, choline response; hits give low values;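 active = B-score over 3 SD under the library average, and starting fluorescence ratio not unusually high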;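 also: choline stimulus applied at its EC90 after an EC20 pre-addition; B-score computed on integrated fluorescence ratio after choline addition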
CHT inh conf: human CHT inhibition, confirmatory screen; shares compounds with CHT inh; CHT-expressing cells, choline membrane potential dye; LV-to-AA substituted CHT, HEK293 cells; CHT activity remaining % of control (hits give low values), % at 10 µM; hit rate 70% among 2,400;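 active = choline transporter activity left, mean of duplicates at 10 µM, below buffer-only control mean minus 3 SD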;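 also: depolarization triggered by choline at its EC90 following an EC20 pre-addition; 0% = hemicholinium-3 full block and 100% = buffer-only control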
HEK293 MPD ctr: CHT inhibitor counter-screen hit in parental HEK293 cells | shares compounds with CHT inh | membrane potential dye, choline response; active = decrease or increase beyond buffer ±3SD | membrane potential ratio readout (active if shifted either direction beyond buffer ±3SD; no single direction) at 10 µM | hit rate 4% among 2,400 | AID 493222;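 also: parental cells lack the transporter so any hit is non-specific; ratio is peak minus trough fluorescence over baseline after EC90 choline challenge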
Numbers without * were called inactive; i = inactive; nt = no result given. An excerpt weighted towards active compounds, which were near 1.5% of everything screened.

SMILES | T cell HTS | CHT PAM | VLA-4 inh | CHT inh | CHT inh conf | HEK293 MPD ctr
O=C(Nc1nnc(C(F)(F)F)s1)C1COc2ccccc2O1 (centres undefined) | 144 | i | 2 | -5.4* | 49%* | i
O=c1cc[nH]c2c1ccc1c(=O)cc[nH]c12 | 246 | i | 1 | i | nt | nt
CCOC(=O)N1CCN(Cc2cc(=O)oc3cc4c(cc23)CCC4)CC1 | 166 | i | -6 | i | nt | nt
O=C(c1cccc([N+](=O)[O-])c1)N1CCN(c2cccc(Cl)c2)CC1 | 225 | i | 4 | i | nt | nt
COc1ccc(CN(C)C(=O)c2ccccc2Sc2ccccc2C#N)cc1OC | 312 | i | 13 | i | nt | nt
CCOC(=O)c1c(NC(=O)CSc2nnc(-c3ccccc3)n2CC)sc(C(C)=O)c1C | 176 | i | -31 | -5.3* | i | i
CC(C)C[C@H](NC(=O)N1CCn2c1nc1ccccc12)C(=O)NCC1CCCO1 (some centres undefined) | 506 | i | 6 | i | nt | nt
CCOC(=O)c1cccc(Nc2ncnc3ccccc23)c1 | 529 | i | 31 | -8.2* | 25%* | i
COc1ccccc1NC(=O)N1CCC(NC(=O)C(Cc2ccccc2F)NC(C)=O)CC1 (centres undefined) | 360 | i | 4 | i | nt | nt
CS(=O)(=O)c1ncc(Cl)c(C(=O)Nc2ccc(OC(F)F)cc2)n1 | 148 | i | 26 | -6.5* | 50%* | i
CC(C)C(NC(=O)c1ccccc1)C(=O)OCC(=O)N1CCN(c2ccccc2)CC1 (centres undefined) | 516 | nt | 11 | nt | nt | nt
Cc1n[nH]c(C)c1S(=O)(=O)N1CCCC(C(=O)N2CCN(c3ccc(Cl)cc3)CC2)C1 (centres undefined) | 281 | i | -15 | -5.2* | i | i
O=C(Nc1cc(F)ccc1F)C1CCCN(c2ncnc3c2nc2n3CCCCC2)C1 (centres undefined) | 207 | i | -4 | -6* | 46%* | i
COc1ccc(C(CCN2CCCCC2)c2c(OC)cc(OC)c3c(-c4ccccc4)cc(=O)oc23)cc1 (centres undefined) | 165 | i | 0 | -7.1* | 38%* | i
CCc1nn2c(NCCCO)cc(C)nc2c1-c1ccc(F)cc1 | 93 | i | 4 | i | nt | nt
Cc1c(NC(=S)NC(=O)c2cccc3ccccc23)cccc1C(=O)O | 843 | i | -9 | i | nt | nt
COc1ccc(CN(C(=O)c2cccs2)C(C(=O)NC2CCCCC2)c2ccc3ncccc3c2)cc1 (centres undefined) | 524 | i | 7 | -8.1* | 43%* | i
Fc1ccccc1NC(=S)Nc1ccc(CN2CCOCC2)cc1 | 184 | i | -1 | i | nt | nt
O=C(OCc1ccc([N+](=O)[O-])cc1)c1cc([N+](=O)[O-])ccc1N1CCOCC1 | 185 | i | -7 | i | nt | nt
CCCCC(Br)C(=O)Nc1ccc(S(=O)(=O)Nc2cc(C)nc(C)n2)cc1 (centres undefined) | 125 | i | 0 | -5.8* | 15%* | i
CCN(CC(=O)NCc1ccc(Cl)cc1)C(=O)CSCC(=O)Nc1cccc(C)c1 | 239 | i | -14 | i | nt | nt
CCCCn1c(N)c(N(CCC(C)C)C(=O)c2ccc(C)c(S(=O)(=O)N3CCOCC3)c2)c(=O)[nH]c1=O | 308 | i | -3 | i | nt | nt
CN(CCOCCOc1ccc(F)cc1)Cc1ccccc1 | 286 | i | 28 | i | nt | nt
COc1ccc(CN(C(=O)c2ccc3c(c2)OCCO3)C(C(=O)NC2CCCCC2)c2ccc3ncccc3c2)cc1 (centres undefined) | 480 | i | 4 | -9.2* | 16%* | i
CCCCN(CCCC)CCCNC(=O)C12CN(Cc3ccccc3)CC1C(c1cccc([N+](=O)[O-])c1)=NO2 (centres undefined) | 32 | i | -10 | -11* | 15%* | i
SMILES | T cell HTS | CHT PAM | VLA-4 inh | CHT inh | CHT inh conf | HEK293 MPD ctr
Cn1c2c(c(=O)c3ccccc31)CCCC2 | 272 | i | 8 | -9* | 3.9%* | i
CCOC(=O)c1ccc2nc(NC(=O)C(C)C)sc2c1 | 418 | i | 23 | i | nt | nt
OCCOc1cccc(CN2CCC(CO)(CCOc3ccccc3)CC2)c1 | 269 | i | 31 | -10* | i | i
O=C(NCc1cccc2ccccc12)c1cccs1 | 270 | nt | 7 | nt | nt | nt
O=C(O)CN1C(=O)/C(=C\c2ccccc2OCc2ccc(F)cc2)SC1=S | 265 | i | 29 | i | nt | nt
CN(C(=O)c1cc(S(=O)(=O)N2CCCCC2)c[nH]1)C1CCCCC1 | 189 | i | 41 | -5.1* | i | i
Cc1cc(C)nc(N2N=C(CSc3ccc(Cl)cc3)CC2=O)n1 | i | i | -8 | -5* | 42%* | i
CCOc1ccc(N(C)S(=O)(=O)c2ccc3[nH]cc(C(=O)NCC4CCCO4)c(=O)c3c2)cc1 (centres undefined) | 284 | i | -10 | i | nt | nt
C=CCOC(=O)C1=C[C@@H](c2cn(C(C)=O)c3ccccc23)C[C@@H](OCCCCO)O1 | 596 | i | 15 | -5.3* | i | i
Nc1nn(-c2ccccc2Cl)cc1-c1nn[nH]n1 | 454 | i | -7 | i | nt | nt
O=C(O)c1ccc(N=N/C(=N\Nc2ccc(C(=O)O)cc2)c2ccccc2)cc1 | 611 | i | 14 | i | nt | nt
CCCc1nnc(NC(=O)c2nc(S(=O)(=O)Cc3cccc(C)c3)ncc2Cl)s1 | 427 | i | 18 | -5.2* | 30%* | i
COc1ccc(S(=O)(=O)NCc2cc(=O)n(C)c(=O)n2C)cc1C | 178 | i | 10 | i | nt | nt
CCCn1nc2cc(C(=O)NCc3ccc(C)cc3)ccc2c1OCC | 696 | i | -1 | -5.6* | 56%* | i
Cc1cccc(Oc2ccc3c(c2)cc(C(=O)O)n3C)c1 | 308 | i | -13 | i | nt | nt
CC(C)Cn1c(N)c(C(=O)COC(=O)CCNS(=O)(=O)c2ccccc2)c(=O)n(C)c1=O | 350 | i | 3 | -6.3* | 38%* | i
Cc1c(Br)c([N+](=O)[O-])nn1C(C)C(=O)N1CCc2ccccc2C1 (centres undefined) | 276 | i | 3 | i | nt | nt
CCC(=O)NC(=S)Nc1cccc(NC(=O)c2ccccc2Cl)c1 | 232 | i | 15 | i | nt | nt
Cc1cccc(N2CCN(C(=O)c3ccc(NS(=O)(=O)c4ccc5[nH]c(=O)[nH]c5c4)cc3)CC2)c1C | 214 | i | -13 | -5.1* | i | i
COc1cc2c(cc1OC)CN(C(=S)NC(=O)c1ccccc1)CC2 | 194 | i | -6 | i | nt | nt
COc1ccc2c(c1)sc1nc(=O)ccn12 | 157 | i | 13 | i | nt | nt
